# Active and inactive are the calls of the source. The calls are words filed in the database; no cut-off is given here.
# Assays:
# [1] = test system: MCF7; experiment: Effect on 10e-9 M estradiol stimulation of MCF-7 cell proliferation at 3x10E-8M; Agonistic; format: functional, cell-based; details: Homo sapiens, filed as agonist
# [2] = target: T1, Estrogen receptor (Ovis aries) (UniProt P49885+Q9TU15); experiment: Time dependent irreversible binding to estrogen receptor by inactivation-exchange assay; Good; format: protein assay
# [3] = test system: MCF7; experiment: Effect on 10e-9 M estradiol stimulation of MCF-7 cell proliferation at 3E-7M: Weak antagonistic; format: functional, cell-based; details: Homo sapiens, filed as antagonist
# [4] = target: T1, Estrogen receptor (Ovis aries); experiment: Time dependent irreversible binding to estrogen receptor by inactivation-exchange assay; Weak; format: protein assay
# [5] = test system: MCF7; experiment: Effect on 10e-9 M estradiol stimulation of MCF-7 cell proliferation at 3x10E-7M; potent agonistic; format: functional, cell-based; details: Homo sapiens, filed as agonist
# [6] = test system: MCF7; experiment: Effect on 10e-9 M estradiol stimulation of MCF-7 cell proliferation at 3x10E-7M;weak agonistic; format: functional, cell-based; details: Homo sapiens, filed as partial agonist
# Outline: (§1)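 MCF-7 human breast cancer cells kept 1 week in phenol red-free IMEM with 5% charcoal dextran-treated calf serum, then seeded at ca. 0.5 x 10^5 cells/flask. Next day switched to phenol red- and insulin-free medium holding compound, estradiol (10^-9 M), hydroxytamoxifen or 0.1% ethanol vehicle, renewed every 48 h. Cells counted after 8 days. Agonism is growth relative to estradiol; antagonism is suppression of estradiol-stimulated growth.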
# [7] = test system: MCF7; experiment: Effect on 10e-9 M estradiol stimulation of MCF-7 cell proliferation at 4x10E-8M; Agonistic; format: functional, cell-based; details: Homo sapiens, filed as agonist; outline: as §1
# [8] = test system: MCF7; experiment: Effect on 10e-9 M estradiol stimulation of MCF-7 cell proliferation at 10e-8 M; format: functional, cell-based; details: Homo sapiens, filed as agonist
# [9] = test system: MCF7; experiment: Effect on 10e-9 M estradiol stimulation of MCF-7 cell proliferation at 4x10E-8M; Agonist; format: functional, cell-based; details: Homo sapiens, filed as agonist
# [10] = target: T1, Estrogen receptor (Ovis aries); experiment: Time dependent irreversible binding to estrogen receptor by inactivation-exchange assay; No; format: protein assay
# [11] = test system: MCF7; experiment: Effect on 10e-9 M estradiol stimulation of MCF-7 cell proliferation at 3x10E-7M; very weak; format: functional, cell-based; details: Homo sapiens; outline: as §1
smiles,measurement,setting,value
CC[C@H](c1ccc(O)cc1)[C@@H](CSCCCN1CC1)c1ccc(O)cc1,Activity,[1],Agonist
same,Irreversible binding,[2],Time-dependent effect
CC[C@H](c1ccc(O)cc1)[C@@H](CCCCN1CC1)c1ccc(O)cc1,Activity,[3],Partial antagonist
same,Irreversible binding,[2],Time-dependent effect
CC[C@H](c1ccc(O)cc1)[C@@H](C(=O)OCCN1CC1)c1ccc(O)cc1,Irreversible binding,[4],Partially active
same,Activity,[5],Agonist
CC[C@H](c1ccc(O)cc1)[C@@H](C(=O)CCCCN(C)C)c1ccc(O)cc1,Activity,[6],Partial agonist
CC[C@H](c1ccc(O)cc1)[C@@H](CSCCCN(C)C)c1ccc(O)cc1,Activity,[7],Agonist
CC[C@H](c1ccc(O)cc1)[C@@H](C(=O)CCCCN1CC1)c1ccc(O)cc1,Activity,[8],Agonist
same,Irreversible binding,[2],Time-dependent effect
CC[C@H](c1ccc(O)cc1)[C@@H](C(=O)OCCCN1CC1)c1ccc(O)cc1,Irreversible binding,[4],Partially active
same,Activity,[5],Agonist
CC[C@H](c1ccc(O)cc1)[C@@H](CSCCN1CC1)c1ccc(O)cc1,Activity,[9],Agonist
same,Irreversible binding,[10],inactive
CC[C@H](c1ccc(O)cc1)[C@@H](CCCCN1CCNCC1)c1ccc(O)cc1,Activity,[11],inactive
CC[C@H](c1ccc(O)cc1)[C@@H](C(=O)N1CC1)c1ccc(O)cc1,Activity,[5],Agonist
same,Irreversible binding,[10],inactive

# Reference: ChEMBL document CHEMBL1123850, “Estrogenic affinity labels: synthesis, irreversible receptor binding, and bioactivity of aziridine-substituted hexestrol derivatives” (J Med Chem, 1987)
